Test results: ChEMBL document CHEMBL5724801, “EUbOPEN Chemogenomics Library - Multiplex” (2024)
Where “and” joins values, the source holds several entries; their conditions need not be identical. Identical values can stand only once.

Test system: Fibroblast
Assay: Multiplex assay against human fibroblast
Type: toxicity, cell-based
In short: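 Cells stained live at seeding with Hoechst33342, BioTracker Green Microtubule Cytoskeleton Dye, MitoTracker Red and Annexin V Alexa Fluor 680 were imaged on a CQ1 microscope at 37°C and 5% CO2 after compound addition. Their classification by CellPathfinder machine-learning gating ran from Hoechst high-intensity objects versus normal cells, to healthy, pyknosed or fragmented nuclei among normal cells, to mitotic or apoptotic among pyknosed cells. Tubulin, mitochondrial-mass and membrane-permeability phenotypes are per cents of healthy-nucleus cells.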

[1] = 12 h, 1 µM, compound concentration 1 uM
[2] = 12 h, 10 µM, compound concentration 10 uM
[3] = 24 h, 1 µM, compound concentration 1 uM
[4] = 24 h, 10 µM, compound concentration 10 uM
[5] = 48 h, 1 µM, compound concentration 1 uM
[6] = 48 h, 10 µM, compound concentration 10 uM

## CCC(=N\O)/C(C)=C/c1ccc(F)cc1 [A-079]
[1]
  Population Apoptotic (%): 15.91% and 23.08%
  Population Fragmented Nuclei (%): 8.18% and 2.86%
  Population Healthy Nuclei (%): 71.82% and 82.29%
  Population Hoechst High Intensity Objects (%): 0%
  Population Membrane Permeable-Phenotype (%): 3.16% and 4.86%
  Population Mitochondria Different-Phenotype (%): 3.16% and 9.72%
  Population Mitotic Cells (%): 84.09% and 76.92%
  Population Normal (%): 100%
  Population Pyknosed Nuclei (%): 20% and 14.86%
  Population Tubulin-Different-Phenotype (%): 10.13% and 14.58%
  Total Cell Count: 220 and 175
[2]
  Population Apoptotic (%): 11.32% and 27.78%
  Population Fragmented Nuclei (%): 6.99% and 5.71%
  Population Healthy Nuclei (%): 64.52% and 81.43%
  Population Hoechst High Intensity Objects (%): 0%
  Population Membrane Permeable-Phenotype (%): 5.83% and 7.02%
  Population Mitochondria Different-Phenotype (%): 5% and 9.65%
  Population Mitotic Cells (%): 88.68% and 72.22%
  Population Normal (%): 100%
  Population Pyknosed Nuclei (%): 28.49% and 12.86%
  Population Tubulin-Different-Phenotype (%): 13.33% and 21.93%
  Total Cell Count: 186 and 140
[3]
  Population Apoptotic (%): 15.15% and 10.53%
  Population Fragmented Nuclei (%): 10% and 1.7%
  Population Healthy Nuclei (%): 75.65% and 87.5%
  Population Hoechst High Intensity Objects (%): 0%
  Population Membrane Permeable-Phenotype (%): 2.3% and 3.25%
  Population Mitochondria Different-Phenotype (%): 2.87% and 6.49%
  Population Mitotic Cells (%): 84.85% and 89.47%
  Population Normal (%): 100%
  Population Pyknosed Nuclei (%): 14.35% and 10.8%
  Population Tubulin-Different-Phenotype (%): 10.92% and 9.74%
  Total Cell Count: 230 and 176
[4]
  Population Apoptotic (%): 17.14% and 20.83%
  Population Fragmented Nuclei (%): 8.85% and 6.62%
  Population Healthy Nuclei (%): 72.92% and 77.48%
  Population Hoechst High Intensity Objects (%): 0%
  Population Membrane Permeable-Phenotype (%): 10.71% and 3.42%
  Population Mitochondria Different-Phenotype (%): 7.86% and 4.27%
  Population Mitotic Cells (%): 82.86% and 79.17%
  Population Normal (%): 100%
  Population Pyknosed Nuclei (%): 18.23% and 15.89%
  Population Tubulin-Different-Phenotype (%): 19.29% and 19.66%
  Total Cell Count: 192 and 151
[5]
  Population Apoptotic (%): 46.15% and 36.36%
  Population Fragmented Nuclei (%): 10.24% and 4.69%
  Population Healthy Nuclei (%): 84.65% and 89.58%
  Population Hoechst High Intensity Objects (%): 0%
  Population Membrane Permeable-Phenotype (%): 0.47% and 4.65%
  Population Mitotic Cells (%): 53.85% and 63.64%
  Population Normal (%): 100%
  Population Pyknosed Nuclei (%): 5.12% and 5.73%
  Total Cell Count: 254 and 192
[6]
  Population Apoptotic (%): 20% and 36.36%
  Population Fragmented Nuclei (%): 12.33% and 5.62%
  Population Healthy Nuclei (%): 80.82% and 87.5%
  Population Hoechst High Intensity Objects (%): 0%
  Population Membrane Permeable-Phenotype (%): 1.69% and 6.43%
  Population Mitotic Cells (%): 80% and 63.64%
  Population Normal (%): 100%
  Population Pyknosed Nuclei (%): 6.85% and 6.88%
  Population Tubulin-Different-Phenotype (%): 6.78% and 17.86%
  Total Cell Count: 219 and 160

## CCCCC[C@H](O)/C=C/[C@H]1[C@H](O)CC(=O)[C@@H]1CCCCCCC(=O)O [ALPROSTADIL]
[1]
  Population Apoptotic (%): 61% and 43%
  Population Fragmented Nuclei (%): 16% and 23%
  Population Healthy Nuclei (%): 71% and 57%
  Population Hoechst High Intensity Objects (%): 0% and 4%
  Population Membrane Permeable-Phenotype (%): 0% and 10%
  Population Mitochondria Different-Phenotype (%): 1% and 2%
  Population Mitotic Cells (%): 38% and 56%
  Population Normal (%): 99% and 95%
  Population Pyknosed Nuclei (%): 12% and 18%
  Total Cell Count: 150 and 169
[2]
  Population Apoptotic (%): 36% and 34%
  Population Healthy Nuclei (%): 75% and 43%
  Population Membrane Permeable-Phenotype (%): 2% and 11%
  Population Mitochondria Different-Phenotype (%): 4% and 1%
  Population Mitotic Cells (%): 63% and 65%
  Population Normal (%): 94% and 83%
  Population Pyknosed Nuclei (%): 17% and 31%
  Population Tubulin-Different-Phenotype (%): 26% and 45%
  Total Cell Count: 136 and 146
[3]
  Population Apoptotic (%): 25% and 43%
  Population Fragmented Nuclei (%): 15% and 22%
  Population Healthy Nuclei (%): 73% and 53%
  Population Hoechst High Intensity Objects (%): 0% and 2%
  Population Membrane Permeable-Phenotype (%): 0% and 8%
  Population Mitochondria Different-Phenotype (%): 1% and 8%
  Population Mitotic Cells (%): 75% and 56%
  Population Normal (%): 99% and 97%
  Population Pyknosed Nuclei (%): 10% and 24%
  Population Tubulin-Different-Phenotype (%): 15% and 40%
  Total Cell Count: 147 and 165
[4]
  Population Apoptotic (%): 63% and 30%
  Population Fragmented Nuclei (%): 14% and 27%
  Population Healthy Nuclei (%): 69% and 45%
  Population Membrane Permeable-Phenotype (%): 0% and 16%
  Population Mitochondria Different-Phenotype (%): 2% and 3%
  Population Mitotic Cells (%): 36% and 69%
  Population Normal (%): 97% and 86%
  Population Pyknosed Nuclei (%): 15% and 26%
  Total Cell Count: 147 and 157
[5]
  Population Apoptotic (%): 32% and 55%
  Population Fragmented Nuclei (%): 18% and 26%
  Population Healthy Nuclei (%): 62% and 51%
  Population Hoechst High Intensity Objects (%): 1% and 3%
  Population Membrane Permeable-Phenotype (%): 1% and 6%
  Population Mitochondria Different-Phenotype (%): 4% and 8%
  Population Mitotic Cells (%): 67% and 44%
  Population Normal (%): 98% and 96%
  Population Pyknosed Nuclei (%): 18% and 21%
  Population Tubulin-Different-Phenotype (%): 30% and 44%
  Total Cell Count: 152 and 162
[6]
  Population Apoptotic (%): 62% and 48%
  Population Fragmented Nuclei (%): 11% and 33%
  Population Healthy Nuclei (%): 62% and 44%
  Population Mitochondria Different-Phenotype (%): 7%
  Population Mitotic Cells (%): 37% and 51%
  Population Normal (%): 97% and 83%
  Population Pyknosed Nuclei (%): 26% and 22%
  Population Tubulin-Different-Phenotype (%): 34% and 60%
  Total Cell Count: 144
